Experimental data published in ChEMBL document CHEMBL5046312, “Rational Design of an Orally Active Anticancer Fluoropyrimidine, Pencitabine, a Hybrid of Capecitabine and Gemcitabine” (ACS Med Chem Lett, 2022).

Experiments:
KG-1 = assay: Antiproliferative activity against human KG-1 cells assessed as reduction in cell viability incubated for 72 hrs by MTT assay; assay type: functional, cell-based; conditions: KG-1, 72 h
Procedure, shortened: (§1)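 Growth inhibition after 72 h continuous exposure of HCT-116 colorectal carcinoma or KG-1 acute myelogenous leukemia cells; concentration giving 50% inhibition taken from dose–response curves.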

HCT-116 [1] = assay: Antitumor activity against human HCT-116 cells xenografted in athymic nude mouse assessed as tumor growth inhibition at 25 mg/kg, po administered for 26 days relative to control; assay type: functional; conditions: HCT-116, po, 624 h, time 26 day
Procedure, shortened: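 Subcutaneous HCT-116 human colorectal carcinoma xenografts in athymic female nude mice; oral dosing at 25 mg/kg over a 26-day period, with capecitabine given as positive control; tumor growth followed, N = 3, SD shown.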

HCT-116 [2] = assay: Antiproliferative activity against human HCT-116 cells assessed as reduction in cell viability incubated for 72 hrs by MTT assay; assay type: functional, cell-based; conditions: HCT-116, 72 h; procedure, shortened: as §1
SK-BR-3 [3] = assay: Induction of DNA damage in human SK-BR-3 cells assessed as increase in tail DNA measured at 1 uM after 72 hrs by neutral comet assay relative to control; assay type: functional; conditions: in the assay text read “alkaline comet assay” for “neutral comet assay”
Procedure, shortened: (§2)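 Comet assay scoring DNA damage as % DNA in tail; cells exposed to 0.5, 1.0 or 2.0 μM etoposide or 1.0, 3.0 or 10 μM test nucleoside; mean of scored comets per sample with SE and 80% confidence interval.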

SK-BR-3 [4] = assay: Induction of DNA damage in human SK-BR-3 cells assessed as increase in tail DNA measured at 2 uM after 72 hrs by neutral comet assay relative to control; assay type: functional; conditions: in the assay text read “alkaline comet assay” for “neutral comet assay”; procedure, shortened: as §2
SK-BR-3 [5] = assay: Induction of DNA damage in human SK-BR-3 cells assessed as increase in tail DNA measured at 0.5 uM after 72 hrs by neutral comet assay relative to control; assay type: functional; conditions: in the assay text read “alkaline comet assay” for “neutral comet assay”; procedure, shortened: as §2
SK-BR-3 [6] = assay: Induction of DNA damage in human SK-BR-3 cells assessed as increase in tail DNA measured at 3 uM after 72 hrs by neutral comet assay relative to control; assay type: functional; conditions: in the assay text read “alkaline comet assay” for “neutral comet assay”; procedure, shortened: as §2
SK-BR-3 [7] = assay: Induction of DNA damage in human SK-BR-3 cells assessed as increase in tail DNA measured at 10 uM after 72 hrs by neutral comet assay relative to control; assay type: functional; conditions: in the assay text read “alkaline comet assay” for “neutral comet assay”; procedure, shortened: as §2

| IC50 (HCT-116 [2]) | SMILES | IC50 (KG-1) | Activity (SK-BR-3 [3]) | also measured |
| --- | --- | --- | --- | --- |
| 370 nM | CCCCCOC(=O)Nc1nc(=O)n([C@@H]2O[C@H](CO)[C@@H](O)C2(F)F)cc1F | 130 nM | – | inhibition in vivo at 25 mg/kg (HCT-116 [1]): 40% |
| – | COc1cc([C@@H]2c3cc4c(cc3[C@@H](O[C@@H]3O[C@@H]5CO[C@@H](C)O[C@H]5[C@H](O)[C@H]3O)[C@H]3COC(=O)[C@H]23)OCO4)cc(OC)c1O [ETOPOSIDE] | – | 24.98% | Activity (SK-BR-3 [4]): 35.17%; Activity (SK-BR-3 [5]): 15.87% |
| – | Nc1nc(=O)n([C@@H]2O[C@H](CO)[C@@H](O)C2(F)F)cc1F | – | 20.7% | Activity (SK-BR-3 [6]): 24.28%; Activity (SK-BR-3 [7]): 26.73% |
| 34200 nM | CCCCCOC(=O)Nc1nc(=O)n([C@@H]2O[C@H](C)[C@@H](O)[C@H]2O)cc1F [CAPECITABINE] | 8900 nM | – | – |
| 50 nM | Nc1ccn([C@@H]2O[C@H](CO)[C@@H](O)C2(F)F)c(=O)n1 [GEMCITABINE] | 18 nM | – | – |
